{"source": "ChEMBL document CHEMBL1649288", "about": "“Fmt bypass in Pseudomonas aeruginosa causes induction of MexXY efflux pump expression” (2009)", "type_in_all_cases": "functional", "key": {"[1]": {"test_system": "Pseudomonas aeruginosa", "test": "Antibacterial activity against wild type Pseudomonas aeruginosa PAO1 NB52019 by broth microdilution method", "summary_of_the_method": "(§1)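 Broth microdilution following standard CLSI guidelines. P. aeruginosa strains were routinely cultured at 37°C in Mueller-Hinton or Luria broth. Where plasmids required selection, media carried gentamicin or tetracycline (100 μg/ml) or carbenicillin (100 μg/ml).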"}, "[2]": {"test_system": "Pseudomonas aeruginosa", "test": "Antibacterial activity against Pseudomonas aeruginosa PAO1 NB52021 expressing mexB by broth microdilution method", "summary_of_the_method": "(§2)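 Broth microdilution MICs run per standard CLSI guidelines; P. aeruginosa strains routinely grown at 37°C in Mueller-Hinton or Luria medium.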"}, "[3]": {"test_system": "Pseudomonas aeruginosa", "test": "Antibacterial activity against Pseudomonas aeruginosa PAO1 NB52022 expressing mexX by broth microdilution method", "summary_of_the_method": "as §1"}, "[4]": {"test_system": "Pseudomonas aeruginosa", "test": "Antibacterial activity against Pseudomonas aeruginosa PAO1 NB52023 expressing mexB and mexX by broth microdilution method", "summary_of_the_method": "as §2"}, "[5]": {"test_system": "Pseudomonas aeruginosa", "test": "Antibacterial activity against Pseudomonas aeruginosa PAO1 NB52020 expressing mexAB-oprM by broth microdilution method", "summary_of_the_method": "as §1"}, "[6]": {"test_system": "Pseudomonas aeruginosa", "test": "Antibacterial activity against Pseudomonas aeruginosa PAO1 CDS1 expressing 14-bp deleted nfxB at base 92 by broth microdilution method", "summary_of_the_method": "as §2"}, "[7]": {"test_system": "Pseudomonas aeruginosa", "test": "Antibacterial activity against Pseudomonas aeruginosa PAO1 CDS6 expressing nfxB A115C, T39P mutant by broth microdilution method", "summary_of_the_method": "as §1"}, "[8]": {"test_system": "Pseudomonas aeruginosa", "test": "Antibacterial activity against Pseudomonas aeruginosa PAO1 CDS28 expressing 16-bp deleted fmt at position 833 by broth microdilution method", "summary_of_the_method": "as §2"}, "[9]": {"test_system": "Pseudomonas aeruginosa", "test": "Antibacterial activity against Pseudomonas aeruginosa PAO1 CDS28 harboring pSW1 by broth microdilution method", "summary_of_the_method": "as §1"}, "[10]": {"test_system": "Pseudomonas aeruginosa", "test": "Antibacterial activity against Pseudomonas aeruginosa PAO1 CDS13 expressing mexAB-oprM fmt C127T, R43C mutant by broth microdilution method", "summary_of_the_method": "as §1"}, "[11]": {"test_system": "Pseudomonas aeruginosa", "test": "Antibacterial activity against Pseudomonas aeruginosa PAO1 CDS13 harboring pSW1 by broth microdilution method", "summary_of_the_method": "as §1"}, "[12]": {"test_system": "Pseudomonas aeruginosa", "test": "Antibacterial activity against Pseudomonas aeruginosa PAO1 CDR1 expressing fmt::aacC1 by broth microdilution method", "summary_of_the_method": "as §2"}, "[13]": {"test_system": "Pseudomonas aeruginosa", "test": "Antibacterial activity against Pseudomonas aeruginosa PAO1 CDR2 expressing mexAB-oprM and fmt::aacC1 by broth microdilution method", "summary_of_the_method": "as §2"}, "[14]": {"test_system": "Pseudomonas aeruginosa", "test": "Antibacterial activity against Pseudomonas aeruginosa PAO1 CDS30 expressing folD G493T, V165R mutant by broth microdilution method", "summary_of_the_method": "as §1"}, "[15]": {"test_system": "Pseudomonas aeruginosa", "test": "Antibacterial activity against Pseudomonas aeruginosa PAO1 CDS30 harboring pRC5 by broth microdilution method", "summary_of_the_method": "as §1"}, "[16]": {"test_system": "Pseudomonas aeruginosa", "test": "Antibacterial activity against Pseudomonas aeruginosa PAO1 CDS22 expressing mexAB-oprM folD A424C, T142P mutant by broth microdilution method", "summary_of_the_method": "as §1"}, "[17]": {"test_system": "Pseudomonas aeruginosa", "test": "Antibacterial activity against Pseudomonas aeruginosa PAO1 CDS22 harboring pRC5 by broth microdilution method", "summary_of_the_method": "as §1"}, "[18]": {"test_system": "Pseudomonas aeruginosa", "test": "Induction of mexY (PA2018) gene expression in wild type Pseudomonas aeruginosa PAO1 NB52019 at 12 ug/ml relative to control", "summary_of_the_method": "(§3)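 Duplicate P. aeruginosa NB52019 cultures were diluted 1:100 from overnight into 30 ml Luria broth with or without 12 μg/ml drug, shaken at 180 rpm at 37°C to OD600 0.8, and harvested at 15,000 × g for 10 min. Total RNA was purified with a 40-min on-column DNase I step for transcriptional profiling, and treated cultures were compared with untreated ones.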"}, "[19]": {"test_system": "Pseudomonas aeruginosa", "test": "Induction of mexX (PA2019) gene expression in wild type Pseudomonas aeruginosa PAO1 NB52019 at 12 ug/ml relative to control", "summary_of_the_method": "as §3"}, "[20]": {"test_system": "Pseudomonas aeruginosa", "test": "Induction of mexZ (PA2020) gene expression in wild type Pseudomonas aeruginosa PAO1 NB52019 at 12 ug/ml relative to control", "summary_of_the_method": "as §3"}, "[21]": {"test_system": "Pseudomonas aeruginosa", "test": "Induction of […] (PA5471) gene expression in wild type Pseudomonas aeruginosa PAO1 NB52019 at 12 ug/ml relative to control", "summary_of_the_method": "as §3"}, "[22]": {"test_system": "Pseudomonas aeruginosa", "test": "Induction of oprM (PA0427) gene expression in wild type Pseudomonas aeruginosa PAO1 NB52019 at 12 ug/ml relative to control", "summary_of_the_method": "as §3"}}, "data": [{"smiles": "CCCC[C@H](CN(O)C=O)C(=O)N1CCC[C@H]1C(=O)Nc1ccc(F)c[n+]1[O-]", "values": [{"measurement": "MIC", "setting": "[1]", "result": 128, "unit": "µg/mL"}, {"measurement": "MIC", "setting": "[2]", "result": 64, "unit": "µg/mL"}, {"measurement": "MIC", "setting": "[3]", "result": 128, "unit": "µg/mL"}, {"measurement": "MIC", "setting": "[4]", "result": 8, "unit": "µg/mL"}, {"measurement": "MIC", "setting": "[5]", "result": 4, "unit": "µg/mL"}, {"measurement": "MIC", "setting": "[6]", "result": "> 128", "unit": "µg/mL"}, {"measurement": "MIC", "setting": "[7]", "result": "> 128", "unit": "µg/mL"}, {"measurement": "MIC", "setting": "[8]", "result": "> 1020", "unit": "µg/mL"}, {"measurement": "MIC", "setting": "[9]", "result": 128, "unit": "µg/mL"}, {"measurement": "MIC", "setting": "[10]", "result": "> 128", "unit": "µg/mL"}, {"measurement": "MIC", "setting": "[11]", "result": 4, "unit": "µg/mL"}, {"measurement": "MIC", "setting": "[12]", "result": "> 1020", "unit": "µg/mL"}, {"measurement": "MIC", "setting": "[13]", "result": "> 1020", "unit": "µg/mL"}, {"measurement": "MIC", "setting": "[14]", "result": "> 1020", "unit": "µg/mL"}, {"measurement": "MIC", "setting": "[15]", "result": 128, "unit": "µg/mL"}, {"measurement": "MIC", "setting": "[16]", "result": "> 128", "unit": "µg/mL"}, {"measurement": "MIC", "setting": "[17]", "result": 4, "unit": "µg/mL"}, {"measurement": "fold change (FC)", "setting": "[18]", "result": 11.7}, {"measurement": "fold change (FC)", "setting": "[19]", "result": 11.3}, {"measurement": "fold change (FC)", "setting": "[20]", "result": 4.8}, {"measurement": "fold change (FC)", "setting": "[21]", "result": 3.1}, {"measurement": "fold change (FC)", "setting": "[22]", "result": 0.78}]}]}
